TDP2 inh: TDP2 (human) inhibition, absorbance primary screen; O95551; recombinant TDP2, T5PNP hydrolysis, p-nitrophenol absorbance 415 nm; inhibition, % at 12.8 µM; 370,000 compounds, 0.34% hits; AID 720702;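 active means inhibition above the mean of all tested compounds plus 3 SD, set per campaign, cut at about 25% in these data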
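System – recombinant human TDP2 · Quantity – TDP2 enzyme at 120 nM final · Doses – single concentration, 12.8 µM nominal, with 1% DMSO · Incubation – 2 h at 37 °C · Measured by – epi absorbance of p-nitrophenol freed from T5PNP by hydrolysis · Read-out – % inhibition relative to enzyme-containing and enzyme-free wells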
PAD4 inh: inhibitors of human PAD4 | inhibition, % at 6.36 µM | Q9UM07 | recombinant PAD4, RCA probe fluorescence polarization | 330,000 compounds, 0.41% hits;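 active means percent inhibition above a cutoff equal to the mean of all tested compounds plus 3 SD, cut at about 15% in these data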
PRMT1 FP inh: inhibitors of human PRMT1; inhibition, % at 2.79 µM; AID 652257; recombinant PRMT1, activity-based probe fluorescence polarization; 370,000 compounds, 1.3% hits; Q99873;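 active means inhibition above about 21% made by adding two undisclosed values, limit read from the data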
Target sequence (Q99873 whole entry, looked up): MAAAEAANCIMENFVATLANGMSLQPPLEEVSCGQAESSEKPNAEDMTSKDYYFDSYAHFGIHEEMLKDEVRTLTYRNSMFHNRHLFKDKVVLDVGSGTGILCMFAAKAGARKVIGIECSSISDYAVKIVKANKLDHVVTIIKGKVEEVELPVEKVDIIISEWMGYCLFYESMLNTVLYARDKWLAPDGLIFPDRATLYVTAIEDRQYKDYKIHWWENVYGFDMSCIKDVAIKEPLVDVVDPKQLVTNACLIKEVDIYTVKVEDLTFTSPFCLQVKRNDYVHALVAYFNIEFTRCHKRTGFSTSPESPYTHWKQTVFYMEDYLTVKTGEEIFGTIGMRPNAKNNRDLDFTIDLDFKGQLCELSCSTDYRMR
GSTO1 counter: blocks human GSTO1 in RBBP9 counter-screen; inhibition, % at 5.96 µM; 300,000 compounds, 1.1% hits; P78417; AID 1974; recombinant GSTO1, activity-based probe fluorescence polarization;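 active means inhibition above the campaign mean inhibition plus 3 SD, cut at about 35% in these data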
Target sequence (P78417 whole entry, looked up): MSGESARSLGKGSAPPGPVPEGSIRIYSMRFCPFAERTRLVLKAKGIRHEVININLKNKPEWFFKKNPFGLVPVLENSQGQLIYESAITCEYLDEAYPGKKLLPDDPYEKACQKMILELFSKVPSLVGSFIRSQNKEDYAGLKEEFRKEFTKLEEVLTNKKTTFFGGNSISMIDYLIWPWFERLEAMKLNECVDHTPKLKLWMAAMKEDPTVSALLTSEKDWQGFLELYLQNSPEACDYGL
Fh CTSL1 inh: counter-screen for PFM18AAP inhibitors: inhibitors of F. hepatica cathepsin L1 | recombinant F. hepatica cathepsin L1, Z-Leu-Arg-MCA fluorescence | inhibition, % at 5.96 µM | 300,000 compounds, 0.49% hits | AID 1906;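 active means inhibition above the mean of all tested compounds plus 3 SD, set per screening campaign, cut at about 17% in these data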
PRMT1 confirm: PRMT1 (human) inhibition, FP confirmation | recombinant His-PRMT1, activity-based probe fluorescence polarization | AID 687036 | inhibition, % at 2.79 µM | shares compounds with PRMT1 FP inh | 3,300 compounds, 42% hits;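 active means mean inhibition across replicates above the hit cutoff derived for the earlier primary screen, cut at about 22% in these data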
Numbers stand for hits; i = inactive; nt = no result given. Sampled rows, rich in hits. Any-hit rate of the full collection: about 2.5%.

SMILES | TDP2 inh | PAD4 inh | PRMT1 FP inh | GSTO1 counter | Fh CTSL1 inh | PRMT1 confirm
c1cncc(CNc2ccc3c(c2)OCO3)c1 | i | i | 74.7 | i | i | i
N#Cc1cc2c([nH]c1=S)CCCC2 | i | i | 32 | i | i | i
O=S(=O)([N-]c1nc2ccccc2nc1-[n+]1ccccc1)c1ccccc1 | i | i | i | i | i | nt
CN(NC(=S)Nc1ccc(OC(F)F)cc1)C(=S)Nc1ccc(OC(F)F)cc1 | i | i | 44 | i | i | i
CCS(=O)(=O)C1=NN2C(=N)/C(=C\c3ccc(OC(=O)c4ccco4)c(Br)c3)C(=O)N=C2S1 | nt | i | nt | i | i | nt
CCS(=O)(=O)c1ccccc1C(=O)NC1CCCc2ccccc21 (centres undefined) | i | i | i | i | i | nt
CC1(C)Cc2c(c(N3CCCC3)[nH]c(=S)c2C#N)CO1 | nt | i | nt | i | i | nt
Cc1ccnc(N=O)c1 | i | i | 45 | nt | nt | 55
COc1ccc(-c2ccc(Nc3ccc(C(=O)N4CCOCC4)cc3)nn2)cc1OC | i | i | i | i | i | nt
CCOC(=O)C1(Cc2ccccc2)CCN(Cc2ccc(C(F)(F)F)cc2)CC1 | i | nt | i | nt | nt | nt
CC(=O)Nc1ccc(SCC(=O)c2c(N)n(Cc3ccccc3)c(=O)n(C)c2=O)cc1 | i | i | 25 | i | i | i
Cc1cccc(N2C(=O)CC(Sc3nc(C)cc(C)n3)C2=O)c1 (centres undefined) | i | i | i | i | i | nt
COc1ccc(C(C(=O)N(C)C2CCCC2)N(Cc2ccc(F)cc2)C(=O)c2csc(N3CCOCC3)n2)cc1OC (centres undefined) | i | nt | i | nt | nt | nt
NC(=S)NN=C1c2cc(S(=O)(=O)N3CCOCC3)ccc2-c2ccc(S(=O)(=O)N3CCOCC3)cc21 | i | i | 30 | i | i | i
O=C(CN1CCCc2ccccc21)NCc1ccc(Cl)cc1 | i | nt | i | nt | nt | nt
N#Cc1ccc(NC(=O)COC(=O)C2CCC2)cc1 | i | nt | i | nt | nt | nt
COc1cccc(Cn2c(C(C)n3c(-c4cnccn4)nc4ccccc43)nc3ccccc32)c1 (centres undefined) | i | nt | i | nt | nt | nt
O=C(CSc1nnc(-c2ccccn2)n1-c1ccccc1)Nc1ccc2c(c1)OCCO2 | i | nt | i | nt | nt | nt
Cc1ccc([N+](=O)[O-])cc1NC(=O)/C=C/C(=O)O | i | i | 49 | i | i | i
NC(=S)C1COc2ccccc2O1 (centres undefined) | i | i | i | i | i | nt
Cc1nc2sc(C(c3ccco3)N3CC(C)OC(C)C3)c(O)n2n1 (centres undefined) | i | i | 29 | i | i | i
COc1ccc2sc(/C=C/c3ccccc3O)[n+](C)c2c1 | i | nt | 36 | nt | nt | i
COc1ccc(NC(=O)CSc2nnc(-c3n[nH]c4c3CCC4)n2N)cc1OC | i | nt | i | nt | nt | nt
O=C(CSc1ccc(-c2ccco2)nn1)NCc1ccc(Cl)cc1 | i | i | 44 | i | i | i
Nn1c(SCc2cn3cc(Cl)ccc3n2)nnc1-c1ccncc1 | i | i | 25 | i | i | 40
SMILES | TDP2 inh | PAD4 inh | PRMT1 FP inh | GSTO1 counter | Fh CTSL1 inh | PRMT1 confirm
O[C@H](COc1ccc(OC(F)(F)F)cc1)CN1CCC(C(O)(c2ccccc2)c2ccccc2)CC1 | i | nt | i | nt | nt | nt
CCOC(=O)C1=C(C)Nc2nc(=S)[nH]n2C1c1ccc(Cl)cc1 (centres undefined) | i | nt | 29 | nt | nt | 25
CC(=C/c1ccccc1)/C=N/n1c(C)n[nH]c1=S | i | i | i | i | i | nt
Cc1ccc(C2C(C(=O)c3cccs3)=C(O)C(=O)N2c2nnc(C)s2)cc1 (centres undefined) | i | i | 69 | i | i | 36
Cc1ccc(CNC(=O)OC(C)(C)C)c(/C=C/S(=O)(=O)NCCc2ccccc2)c1 | i | nt | 29 | nt | nt | i
Cc1ccc(/C=C/C(=O)NCCc2cccc(Cl)c2)o1 | i | i | 46 | i | i | 90
Cc1sc2ccccc2[n+]1CC(=O)O | i | i | 48 | i | i | 54
O=C(COC(=O)c1cc[n+]([O-])cc1)Nc1ccc(SC(F)F)cc1 | i | i | 28 | i | i | i
Cc1ccc(CN(Cc2ccccc2)C(=S)NCC(=O)NCc2cccnc2)o1 | i | i | 33 | i | i | i
C=CCSC1=C(C#N)C(c2ccccc2C)CC(=O)N1 (centres undefined) | i | i | i | i | i | nt
CC(=O)CCC(=O)OCC(=O)Nc1ccc(SC(F)F)cc1 | i | i | 27 | i | i | 24
Cc1ccsc1S(=O)(=O)n1c(CN2CCOCC2)nc2ccccc21 | i | nt | i | nt | nt | nt
CCOC(=O)CSc1nc2c(c(=O)[nH]c(=O)n2C)n1CCc1ccccc1 | i | i | i | i | i | nt
C/C(CCc1oc2ccc(Cl)cc2c1-c1ccc(C)o1)=N\O | i | i | 33 | i | i | i
Cc1cc(C(=O)CSc2nnc(-c3cccnc3)n2-c2ccccc2F)c(C)n1CC1CCCO1 (centres undefined) | i | i | 27 | i | i | i
CCN(CC)CCCn1c(=S)[nH]c2cc(OC)c(OC)cc2c1=O | i | i | i | i | i | nt
Cc1ccc(/C=C/C(=O)Nc2cccc(S(=O)(=O)N3CCOCC3)c2)o1 | i | i | 36 | i | i | i
O=C(CC(Sc1ccc(Br)cc1)C(=O)O)c1ccc(Br)cc1 (centres undefined) | nt | i | nt | i | i | nt
O=[N+]([O-])c1cnc(Sc2ccncn2)s1 | i | i | 26 | i | i | 31
Cn1cc(CCOCc2ccccn2)c2ccccc21 | i | nt | i | nt | nt | nt
CNc1ccccc(C(=O)/C=C/c2ccccc2OC)c1=O | i | i | 35 | i | i | 39
CSc1ccc(CN(C)CC(=O)Nc2ccc(NC(C)=O)cc2)cc1 | i | i | i | i | i | nt
COCCCNC(=O)C[C@@H]1C(=O)N(CCc2ccc(Cl)cc2)C2=CCCCC[C@]21C(=O)OC | i | nt | i | nt | nt | nt
CCOC(=O)C(=O)NCc1ccc(/C=C2/N=C(C)C(C(=O)OCC)=C2O)o1 | i | i | i | i | i | nt
COc1ccccc1Cc1c(-c2ccco2)nc2ccc(Br)cn12 | i | nt | 31 | nt | nt | 26
SMILES | TDP2 inh | PAD4 inh | PRMT1 FP inh | GSTO1 counter | Fh CTSL1 inh | PRMT1 confirm
O=C(O)Cc1cn(Cc2ccc(F)cc2)c2ccccc12 | i | i | i | i | i | nt
O=C(O)/C=C/C(=O)Nc1ccccc1-c1ccccc1NC(=O)/C=C/C(=O)O | i | i | 53 | i | i | 26
CSc1ccc(C2C(C(=O)c3ccco3)=C(O)C(=O)N2c2nnc(SC)s2)cc1 (centres undefined) | i | i | 65 | i | i | 34
Cc1ccc(/C=N/NC(=O)NC2CCCCC2)o1 | i | i | i | i | i | nt
COc1ccc(-c2ccc3c(n2)CCCN3S(=O)(=O)c2ccc(C#N)cc2)cc1 | i | nt | 45 | nt | nt | 26
Cc1ccc(O)c(C(=O)c2cc(C#N)c(=O)n(-c3nccs3)c2)c1 | i | i | 39 | i | i | 31
